“And” between values parts separate entries of the source, which are not always exact repeats. Identical values can stand only once.
What was measured:
T47D = assay: Cytotoxicity against human T47D cells after 2 days; format: functional, cell-based
How it was run: (§1)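 Cells seeded at 2-4 × 10^4 per well in medium with 10% FBS and incubated overnight at 37 °C, 5% CO2. Graded compound concentrations added on day 2. CCK-8 reagent added on day 4 for a further 4 h, absorbance read at 450 nm. IC50 from a four-parameter logistic fit; mean ± S.D. of three experiments run in triplicate.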

[1] = Cytotoxicity against human HCT15 cells after 2 days; format: functional, cell-based, HCT-15; how it was run: as §1
HeLa [2] = assay: Cell cycle arrest in human HeLa cells assessed as accumulation at G0/G1 phase phase at 5 uM after 24 hrs using ethidium bromide staining by flow cytometry analysis relative to control; format: functional; settings: in the assay text read “propidium iodide staining” for “ethidium bromide staining”
How it was run: (§2)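 HeLa cells exposed to graded compound concentrations for 24 h, harvested by centrifugation, PBS-washed twice, fixed overnight on ice in 70% ethanol. Stained with 10 μg/mL propidium iodide plus 0.5 mg/mL RNase and 0.1% Triton X-100 in PBS, 30 min at 37 °C in the dark. Flow cytometry gates: sub-G0/G1, G0/G1, S, G2/M.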

HeLa [3] = assay: Cell cycle arrest in human HeLa cells assessed as accumulation at S phase phase at 5 uM after 24 hrs using ethidium bromide staining by flow cytometry analysis relative to control; format: functional; settings: in the assay text read “propidium iodide staining” for “ethidium bromide staining”; how it was run: as §2
HeLa [4] = assay: Cell cycle arrest in human HeLa cells assessed as accumulation at G2/M phase phase at 5 uM after 24 hrs using ethidium bromide staining by flow cytometry analysis relative to control; format: functional; settings: in the assay text read “propidium iodide staining” for “ethidium bromide staining”; how it was run: as §2
HeLa [5] = assay: Cell cycle arrest in human HeLa cells assessed as accumulation at sub-G0/G1 phase at 10 uM after 24 hrs using ethidium bromide staining by flow cytometry analysis relative to control; format: functional; settings: in the assay text read “propidium iodide staining” for “ethidium bromide staining”; how it was run: as §2
HeLa [6] = assay: Cell cycle arrest in human HeLa cells assessed as accumulation at G0/G1 phase phase at 10 uM after 24 hrs using ethidium bromide staining by flow cytometry analysis relative to control; format: functional; settings: in the assay text read “propidium iodide staining” for “ethidium bromide staining”; how it was run: as §2
HeLa [7] = assay: Cell cycle arrest in human HeLa cells assessed as accumulation at S phase phase at 10 uM after 24 hrs using ethidium bromide staining by flow cytometry analysis relative to control; format: functional; settings: in the assay text read “propidium iodide staining” for “ethidium bromide staining”; how it was run: as §2
HeLa [8] = assay: Cell cycle arrest in human HeLa cells assessed as accumulation at G2/M phase phase at 10 uM after 24 hrs using ethidium bromide staining by flow cytometry analysis relative to control; format: functional; settings: in the assay text read “propidium iodide staining” for “ethidium bromide staining”; how it was run: as §2
HeLa [9] = assay: Cell cycle arrest in human HeLa cells assessed as accumulation at sub-G0/G1 phase at 25 uM after 24 hrs using […] by flow cytometry analysis relative to control; format: functional; how it was run: as §2
HeLa [10] = assay: Cell cycle arrest in human HeLa cells assessed as accumulation at G0/G1 phase phase at 25 uM after 24 hrs using […] by flow cytometry analysis relative to control; format: functional; how it was run: as §2
HeLa [11] = assay: Cell cycle arrest in human HeLa cells assessed as accumulation at S phase phase at 25 uM after 24 hrs using […] by flow cytometry analysis relative to control; format: functional; how it was run: as §2
HeLa [12] = assay: Cell cycle arrest in human HeLa cells assessed as accumulation at G2/M phase phase at 25 uM after 24 hrs using […] by flow cytometry analysis relative to control; format: functional; how it was run: as §2
HeLa [13] = assay: Cell cycle arrest in human HeLa cells assessed as accumulation at sub-G0/G1 phase at 50 uM after 24 hrs using […] by flow cytometry analysis relative to control; format: functional; how it was run: as §2
HeLa [14] = assay: Cell cycle arrest in human HeLa cells assessed as accumulation at G0/G1 phase phase at 50 uM after 24 hrs using […] by flow cytometry analysis relative to control; format: functional; how it was run: as §2
HeLa [15] = assay: Cell cycle arrest in human HeLa cells assessed as accumulation at S phase phase at 50 uM after 24 hrs using […] by flow cytometry analysis relative to control; format: functional; how it was run: as §2
HeLa [16] = assay: Cell cycle arrest in human HeLa cells assessed as accumulation at G2/M phase phase at 50 uM after 24 hrs using […] by flow cytometry analysis relative to control; format: functional; how it was run: as §2
[17] = Cytotoxicity against human MCF10A cells after 2 days; format: cell-based, MCF-10A; how it was run: as §1
DU-145 = assay: Cytotoxicity against human DU145 cells after 2 days; format: functional, cell-based; how it was run: as §1
[18] = molecular target: DNA topoisomerase 2-alpha (Homo sapiens) (UniProt P11388); assay: Inhibition of human DNA topoisomerase-2a-mediated relaxation of supercoiled DNA pBR322 at 100 uM after 4 hrs using ethidium bromide staining by agarose gel electrophoresis analysis
Sequence of DNA topoisomerase 2-alpha (Homo sapiens) (P11388 whole entry): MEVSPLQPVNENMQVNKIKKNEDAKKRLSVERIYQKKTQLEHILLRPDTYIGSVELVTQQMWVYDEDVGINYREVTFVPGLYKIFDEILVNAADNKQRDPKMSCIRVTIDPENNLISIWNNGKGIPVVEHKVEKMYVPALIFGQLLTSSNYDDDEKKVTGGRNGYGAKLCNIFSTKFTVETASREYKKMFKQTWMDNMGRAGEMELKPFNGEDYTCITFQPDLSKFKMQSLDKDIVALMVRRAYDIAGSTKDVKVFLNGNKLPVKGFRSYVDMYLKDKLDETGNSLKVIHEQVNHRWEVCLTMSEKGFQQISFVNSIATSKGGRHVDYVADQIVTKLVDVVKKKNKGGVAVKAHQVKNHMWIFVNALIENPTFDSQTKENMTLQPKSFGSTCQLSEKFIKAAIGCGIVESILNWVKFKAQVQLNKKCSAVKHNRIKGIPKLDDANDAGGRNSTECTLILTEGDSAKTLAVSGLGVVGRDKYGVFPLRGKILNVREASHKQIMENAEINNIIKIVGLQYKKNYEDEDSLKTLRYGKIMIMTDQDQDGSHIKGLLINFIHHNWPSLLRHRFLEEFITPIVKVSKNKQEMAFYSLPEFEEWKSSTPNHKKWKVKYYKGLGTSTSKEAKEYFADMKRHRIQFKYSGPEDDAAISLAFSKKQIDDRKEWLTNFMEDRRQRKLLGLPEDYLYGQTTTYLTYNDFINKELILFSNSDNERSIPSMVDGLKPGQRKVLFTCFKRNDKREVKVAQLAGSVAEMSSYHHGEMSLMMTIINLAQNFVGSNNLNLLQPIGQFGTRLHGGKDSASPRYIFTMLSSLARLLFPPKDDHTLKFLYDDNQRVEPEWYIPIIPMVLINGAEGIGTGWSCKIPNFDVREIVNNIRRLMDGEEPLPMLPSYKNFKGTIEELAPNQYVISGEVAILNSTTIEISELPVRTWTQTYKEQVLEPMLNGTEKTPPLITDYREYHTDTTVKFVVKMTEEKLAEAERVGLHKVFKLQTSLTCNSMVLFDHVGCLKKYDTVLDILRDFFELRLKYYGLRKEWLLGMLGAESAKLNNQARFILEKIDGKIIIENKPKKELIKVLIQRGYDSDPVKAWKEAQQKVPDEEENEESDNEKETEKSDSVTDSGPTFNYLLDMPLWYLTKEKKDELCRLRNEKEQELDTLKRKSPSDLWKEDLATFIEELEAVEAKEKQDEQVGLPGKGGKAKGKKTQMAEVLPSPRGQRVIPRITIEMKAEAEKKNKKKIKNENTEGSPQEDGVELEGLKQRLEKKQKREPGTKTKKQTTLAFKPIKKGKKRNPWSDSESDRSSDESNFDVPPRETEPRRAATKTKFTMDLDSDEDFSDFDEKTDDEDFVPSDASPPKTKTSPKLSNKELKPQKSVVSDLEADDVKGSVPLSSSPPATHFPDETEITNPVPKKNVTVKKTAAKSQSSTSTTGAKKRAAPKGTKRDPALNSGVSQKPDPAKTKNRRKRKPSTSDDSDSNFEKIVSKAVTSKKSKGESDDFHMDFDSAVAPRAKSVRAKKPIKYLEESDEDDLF
How it was run: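 Supercoiled pBR322 (200 ng) incubated with human topo IIα (1 unit) ± compound for 30 min at 30 °C. Buffer: 10 mM Tris-HCl pH 7.9, 50 mM NaCl, 50 mM KCl, 5 mM MgCl2, 1 mM EDTA, 1 mM ATP, BSA. Stopped with EDTA. 1% agarose gel run at 25 V for 4 h in TAE, ethidium bromide stain, supercoiled DNA quantified by UV imaging.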

[19] = molecular target: T1, DNA topoisomerase 1 (Homo sapiens) (UniProt P11387); assay: Inhibition of recombinant human DNA topoisomerase-1-mediated relaxation of supercoiled DNA pBR322 at 100 uM after 7 hrs using ethidium bromide staining by agarose gel electrophoresis analysis
T1 sequence (whole entry): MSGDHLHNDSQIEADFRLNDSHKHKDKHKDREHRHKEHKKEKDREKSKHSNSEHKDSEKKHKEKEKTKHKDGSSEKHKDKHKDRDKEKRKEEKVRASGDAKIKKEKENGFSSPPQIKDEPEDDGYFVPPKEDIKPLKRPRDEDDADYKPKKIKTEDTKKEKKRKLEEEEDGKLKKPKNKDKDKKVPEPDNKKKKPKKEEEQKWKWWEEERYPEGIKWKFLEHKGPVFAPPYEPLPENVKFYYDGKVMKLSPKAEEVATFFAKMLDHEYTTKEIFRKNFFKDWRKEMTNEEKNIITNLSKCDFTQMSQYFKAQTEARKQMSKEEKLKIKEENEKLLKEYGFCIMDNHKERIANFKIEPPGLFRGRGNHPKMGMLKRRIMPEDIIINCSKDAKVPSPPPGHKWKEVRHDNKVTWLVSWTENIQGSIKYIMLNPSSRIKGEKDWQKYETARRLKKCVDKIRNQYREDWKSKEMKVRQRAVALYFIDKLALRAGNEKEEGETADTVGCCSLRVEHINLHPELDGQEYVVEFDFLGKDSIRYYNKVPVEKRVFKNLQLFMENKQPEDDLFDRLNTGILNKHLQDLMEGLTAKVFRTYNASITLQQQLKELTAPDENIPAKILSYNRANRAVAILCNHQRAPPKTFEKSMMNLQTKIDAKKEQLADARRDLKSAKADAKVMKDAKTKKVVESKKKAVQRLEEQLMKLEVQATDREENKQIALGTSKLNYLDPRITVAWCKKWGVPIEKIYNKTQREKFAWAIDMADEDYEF
How it was run: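 pBR322 (100 ng) incubated with recombinant human topo I (0.4 units) ± compound for 30 min at 37 °C. Buffer: 10 mM Tris-HCl pH 7.9, 150 mM NaCl, 0.1% BSA, 1 mM spermidine, 5% glycerol. Quenched with sarcosyl stop solution. 1% agarose gel run at 15 V for 7 h in TAE, ethidium bromide stain, supercoiled DNA quantified under UV.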

Structure (SMILES) | IC50 (T47D; t47d) [µM] | IC50 ([1]; hct-15) [µM] | IC50 ([17]; Homo sapiens, MCF-10A, 48 h) [µM] | IC50 (T47D; Homo sapiens, T47D, 48 h) [µM] | IC50 (DU-145; Homo sapiens, DU-145, 48 h) [µM] | further results
Cl.Nc1nc(-c2cccs2)cc2ccccc12 | 17.5 | 24.4 |  |  |  | Activity (HeLa [2]): 63.67%; Activity (HeLa [3]): 7.76%; Activity (HeLa [4]): 16.08%; Activity (HeLa [5]): 6.6%; Activity (HeLa [6]): 64.43%; Activity (HeLa [7]): 9.55%; Activity (HeLa [8]): 13.67%; Activity (HeLa [9]): 5.22%; Activity (HeLa [10]): 56.01%; Activity (HeLa [11]): 13.82%; Activity (HeLa [12]): 11.42%; Activity (HeLa [13]): 6.54%; Activity (HeLa [14]): 52.6%; Activity (HeLa [15]): 10.09%; Activity (HeLa [16]): 22.37%
CCN1CCN(c2nc(-c3cccs3)cc3cc(C)ccc23)CC1 [listing 1 of 2 here] | 17.7 | 4.4 | 28.9 |  |  | IC50 (DU-145; du-145): 22.1 µM
c1csc(-c2cc3ccccc3c(N3CCOCC3)n2)c1 |  |  |  | 14.8 | 47 | IC50 ([1]; Homo sapiens, HCT-15, 48 h): 14.7 µM
COc1cc([C@@H]2c3cc4c(cc3[C@@H](O[C@@H]3O[C@@H]5CO[C@@H](C)O[C@H]5[C@H](O)[C@H]3O)[C@H]3COC(=O)[C@H]23)OCO4)cc(OC)c1O [ETOPOSIDE] |  |  | 12.2 | 2.57 |  | IC50 ([1]; Homo sapiens, HCT-15, 48 h): 9.45 µM
CN1CCN(c2nc(-c3cccs3)cc3ccccc23)CC1 [listing 1 of 2 here] | 16.1 | 7.9 |  |  |  | IC50 ([17]; mcf-10a): 38.8 µM; IC50 (DU-145; du-145): 44.5 µM
Cc1ccc2cc(-c3cccs3)nc(N3CCN(C)CC3)c2c1 [listing 1 of 2 here] | 1.96 | 1.64 | 11.6 |  | 16.2 | 
COc1cccc2c1C(=O)c1c(O)c3c(c(O)c1C2=O)C[C@@](O)(C(=O)CO)C[C@@H]3O[C@H]1C[C@H](N)[C@H](O)[C@H](C)O1 [DOXORUBICIN] |  |  | 0.93 | 0.84 | 4.88 | 
c1csc(-c2cc3ccccc3c(N3CCCCC3)n2)c1 | 3.22 | 3.61 | > 50 |  | > 50 | 
Cc1ccc2cc(-c3cccs3)nc(N3CCCCC3)c2c1 | 3.02 | 0.89 |  |  |  | 
Cc1ccc2c(N3CCN(C)CC3)nc(-c3cccs3)cc2c1 [listing 1 of 2 here] |  |  |  |  |  | inhibition [18]: 0%; inhibition [19]: 5.1% and 11.2%
Cc1ccc2cc(-c3cccs3)nc(N3CCN(C)CC3)c2c1 [listing 2 of 2 here] |  |  |  | 1.02 |  | IC50 ([17]; mcf-10a): 20.9 µM; IC50 (DU-145; du-145): 24.7 µM; IC50 ([1]; Homo sapiens, HCT-15, 48 h): 1.04 µM
CN1CCN(c2nc(-c3cccs3)cc3ccccc23)CC1 [listing 2 of 2 here] |  |  |  |  |  | inhibition [18]: 0%; inhibition [19]: 80.8% and 97.5%
Cc1ccc2c(N3CCCCC3)nc(-c3cccs3)cc2c1 [listing 1 of 2 here] | 2.56 | 5.45 | > 50 |  | > 50 | 
CCN1CCN(c2nc(-c3cccs3)cc3cc(C)ccc23)CC1 [listing 2 of 2 here] |  |  |  |  |  | inhibition [18]: 0%; inhibition [19]: 0%
Cc1ccc2c(N3CCN(C)CC3)nc(-c3cccs3)cc2c1 [listing 2 of 2 here] |  | 4.37 | 13.3 | 9.35 | 33 | 
Cc1ccc2c(N3CCCCC3)nc(-c3cccs3)cc2c1 [listing 2 of 2 here] | 8.03 | 1.88 |  |  |  | 
